Screening results deposited in PubChem BioAssay by several laboratories.
In the library only some 1.9% were active in any assay of this set; here they are far more common.
UHRF1 binding: human UHRF1 methylated DNA binding inhibitors; AID 687016; actives 0.75% (n = 370,000); inhibition, % at 4.4 µM; Q96T88; UHRF1 binding to methylated oligo, TR-FRET; in the data active = inhibition above about 21%;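 also: UHRF1 SRA domain binding a hemimethylated CpG hairpin DNA probe; 0% = median of test compound wells and 100% = reference inhibitor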
Casp6 inh: inhibitors of human caspase-6 | P55212 | purified caspase-6, Z-VEID-R110 cleavage fluorescence | inhibition, % at 12.5 µM | actives 0.53% (n = 350,000);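 active = mean inhibition across replicates at least about 35%, with every replicate also reaching that limit, limit read from the data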;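 also: 0% = median of neutral control wells and 100% = no fluorescence left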
Target sequence (P55212 24-179 limits assumed): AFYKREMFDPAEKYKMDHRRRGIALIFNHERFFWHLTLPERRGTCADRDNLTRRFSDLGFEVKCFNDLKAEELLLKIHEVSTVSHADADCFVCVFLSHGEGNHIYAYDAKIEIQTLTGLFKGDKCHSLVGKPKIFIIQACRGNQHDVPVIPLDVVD
Target sequence (P55212 194-293 limits assumed): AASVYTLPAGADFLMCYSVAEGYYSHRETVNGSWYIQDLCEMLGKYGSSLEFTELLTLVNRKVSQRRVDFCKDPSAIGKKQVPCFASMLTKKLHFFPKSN
MBD2 DNA inh: MBD2-methylated oligo binding inhibition. Q9UBB5. TR-FRET, MBD2 binding to methylated oligonucleotide. inhibition, % at 4.4 µM. actives 0.31% (n = 370,000); in the data active = inhibition above about 13%
TDP2 absorb: TDP2 (human) inhibition, absorbance primary screen | AID 720702 | actives 0.34% (n = 370,000) | recombinant TDP2, T5PNP hydrolysis, p-nitrophenol absorbance 415 nm | O95551 | inhibition, % at 12.8 µM;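 active = inhibition above the mean of all tested compounds plus 3 SD, set per campaign, cut at about 25% in these data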;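 also: 0% = DMSO with enzyme and 100% = buffer with substrate but no TDP2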
Target sequence (O95551 whole entry, looked up): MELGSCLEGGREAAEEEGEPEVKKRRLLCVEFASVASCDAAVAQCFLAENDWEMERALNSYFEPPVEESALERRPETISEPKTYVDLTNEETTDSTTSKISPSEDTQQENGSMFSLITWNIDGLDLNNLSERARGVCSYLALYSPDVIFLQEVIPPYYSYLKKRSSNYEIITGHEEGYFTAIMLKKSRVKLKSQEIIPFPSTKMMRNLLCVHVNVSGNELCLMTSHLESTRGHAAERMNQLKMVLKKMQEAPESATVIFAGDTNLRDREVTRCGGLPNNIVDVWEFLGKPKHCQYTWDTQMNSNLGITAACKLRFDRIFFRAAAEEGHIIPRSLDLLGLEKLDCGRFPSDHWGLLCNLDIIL
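Incubation: 2 h at 37 °C; Test system: recombinant human TDP2; Quantity: enzyme 120 nM; Read-out basis: percent inhibition; Medium: 50 mM Tris-HCl pH 7.5 with Mg2+, KCl, DTT, BSA; Repeats: single replicate; Compound: 12.8 µM single point, 1% DMSO; Signal: epi absorbance; Reagent: 5 mM T5PNP chromogenic substrate; Benchmarks: no-enzyme high, DMSO-plus-enzyme low.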
LEDGF integ inh: blocks HIV-1 LEDGF/p75-dependent DNA integration; TR-FRET IN-LEDGF/p75 DNA integration, Eu/Cy5; inhibition, % at 3.7 µM; actives 0.64% (n = 370,000);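 active = inhibition above the screen-wide mean plus 3 SD, cut at about 13% in these data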;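 also: signal is the Cy5 over europium emission ratio at 671 and 618 nm; 0% = plate median of compound wells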
NSD2 inh: NSD2 (human) methyltransferase inhibition; O96028; NSD2 peptide methylation, AlphaScreen, 120 min; inhibition, % at 12.5 µM; actives 0.54% (n = 310,000); in the data active = inhibition above about 50%
Active calls of the source: *; . = no result given.

SMILES	UHRF1 binding	Casp6 inh	MBD2 DNA inh	TDP2 absorb	LEDGF integ inh	NSD2 inh
Cc1sc(NC(=O)C2=COCCO2)nc1-c1ccc(Br)cc1	30*	2	-6	-4	1	0
C[C@H](CO)N1C[C@H](C)[C@H](CN(C)Cc2ccc3c(c2)OCO3)Oc2c(NC(=O)Nc3ccc(C(F)(F)F)cc3)cccc2C1=O	.	1	.	.	.	.
CCOc1ccccc1NC(=O)C1=C(C)NC(=O)NC1c1cccc(OC)c1OC (stereo not drawn)	23*	1	10	-4	3	-2
CCCNC(=O)N1[C@H](CO)[C@H](c2ccccc2)[C@@H]1CNC(=O)C1CC1	.	-2	.	.	.	.
O=C(NCCSc1c[nH]c2ccccc12)c1ccc(Br)o1	-1	-1	1	-8	2	.
N#C/C(=C\c1ccc2c(c1)OCO2)C(N)=S	0	-1	-2	-4	-3	-2
CCC(Sc1nc2ncnc(N)c2[nH]1)C(=O)O (stereo not drawn)	21*	.	2	0	0	0
COc1ccc(S(=O)(=O)Nc2ccc3c(c2)C(=O)N([C@@H](C)CO)C[C@H](C)[C@@H](CN(C)CC2CC2)OCCCC[C@H](C)O3)cc1	.	0	.	.	.	.
CC1=NN(c2ccc(C)cc2)C(=O)/C1=C\C=C\c1ccccc1	2	2	0	3	8	4
Cc1ccc(N2CC(=O)Nc3c(sc4nc(C)cc(C)c34)C2=O)cc1	25*	-1	6	6	3	-8
Cc1cccc(-c2nc(CCNC(=O)c3ccco3)cs2)c1	-3	42*	-5	-1	2	1
Cc1nc(SCC(=O)O)c(C#N)c2c1CCCC2	8	39*	3	8	-1	17
NC(=O)c1ccc(NC(=O)COC(=O)CC2CC3CCC2C3)cc1 (stereo not drawn)	-2	-2	0	9	-4	-1
CCC(=O)N1[C@@H](CO)[C@@H](c2ccccc2)[C@@H]1CN(C)C(=O)c1ccccc1F	.	-8	.	.	.	.
CN1C(=O)c2cc(NC(=O)C3CCOCC3)ccc2OC[C@H]2O[C@H](CC(=O)NCC3CC3)CC[C@H]21	.	-1	.	.	.	.
CC(C)C[C@@H]1COc2cc(NC3CC3)ccc2S(=O)(=O)N1	21*	-4	10	2	4	.
O=C(C1CCOCC1)N1CC(=O)N2[C@@H](CO)[C@H](c3ccc(C#Cc4cccc(F)c4)cc3)[C@@H]2C1	.	-1	.	.	.	.
O=S(=O)(N[C@@H]1CC[C@H](CCn2cc(-c3ccc(F)cc3)nn2)O[C@@H]1CO)c1ccccc1F	.	1	.	.	.	.
COC(=O)c1ccc2nc(-c3ccccc3)c(Cc3ccsc3)n2c1	22*	0	2	-2	0	.
Cc1cc(C)c(-c2c(O)c3cccnc3n(C)c2=O)c(C)c1	29*	-2	-4	-2	-1	42
CC(C)CC#Cc1cnc2c(c1)C(=O)N([C@H](C)CO)C[C@@H](C)[C@@H](CN(C)C(=O)Nc1cccc(F)c1)O2	.	0	.	.	.	.
COc1cc(/C=N/n2nnnc2N)ccc1OC(C)=O	2	-2	6	-2	-1	2
c1ccc2c(C(c3nnnn3-c3ccc4c(c3)OCCO4)N3CCOCC3)ccnc2c1 (stereo not drawn)	22*	-4	6	4	1	.
NNC(=O)CNC(=O)Nc1n[nH]c(=S)s1	1	61*	0	5	-4	-1
C[C@H](CO)N1C[C@H](C)[C@H](CN(C)Cc2ccc(F)cc2)OCc2ccccc2-c2c(n(C)c3ccccc23)C1=O	.	1	.	.	.	.
SMILES	UHRF1 binding	Casp6 inh	MBD2 DNA inh	TDP2 absorb	LEDGF integ inh	NSD2 inh
COc1cc(CN2CCc3ccccc3C2)cc([N+](=O)[O-])c1O	0	47*	-4	-14	1	-1
O=C(C[C@H]1C=C[C@H](NC(=O)c2ccc(F)cc2)[C@H](CO)O1)NCCc1ccncc1	.	0	.	.	.	.
Cc1noc(C)c1S(=O)(=O)Nc1ccc2c(c1)C(=O)N([C@H](C)CO)C[C@H](C)[C@H](CN(C)C)O2	.	1	.	.	.	.
CN(C=[N+](C)C)c1cccc2c1C(=O)c1ccccc1C2=O	3	.	-4	4	2	69*
O=C(c1ccc(F)cc1)N1CC(=O)N2[C@H](CO)[C@H](c3ccc(C#CC4CCCC4)cc3)[C@H]2C1	.	2	.	.	.	.
CCOC(=O)C1CCCN(C(=O)CN2C(=O)/C(=C/c3ccc(OC)cc3)Oc3ccccc32)C1 (stereo not drawn)	22*	-1	6	13	-2	-3
CCOc1ccc(N(CC(=O)Nc2cc(Cl)ccc2C)S(C)(=O)=O)cc1	0	57*	6	-5	0	-3
COc1ccc2c(CN3CCCCC3)cc(=O)oc2c1	21*	-2	8	-6	-1	.
Cc1cccc(C)c1OCc1nc2ccccc2[nH]1	4	43*	1	5	-3	-3
COc1ccc(-c2nc3ccc(C)cn3c2Cc2ccsc2)cc1OC	22*	6	10	-12	-3	.
O=C(Nc1cccc(Cl)c1)N1C[C@@H]2[C@H](c3ccccc31)[C@@H](CO)N2C(=O)c1cccnc1	.	-3	.	.	.	.
COc1cccc(C#Cc2ccc3c(c2)[C@@H]2[C@@H](CCN2S(=O)(=O)c2ccccc2)[C@@H](CO)N3)c1	.	-2	.	.	.	.
Cc1ccc2nc(-c3ccccc3)c(CN3CCN(c4ccccc4F)CC3)n2c1	23*	.	-1	10	0	17
CCc1nnc(NC(=O)CN2CCN(C(=O)c3ccccc3)CC2)s1	24*	-2	12	-6	0	-1
O=Cc1ccc(-c2nc3ccccc3s2)o1	-7	2	-5	10	4	5
Cc1ccc(-c2cnc3c(c2)C(=O)N([C@H](C)CO)C[C@H](C)[C@@H](CN(C)CC2CCOCC2)O3)cc1	.	0	.	.	.	.
CC1(C(O)(C#CC[N+]2(C)CCCCC2)c2ccccc2)CCCC1 (stereo not drawn)	4	0	5	2	-1	0
COc1ccc(S(=O)(=O)Nc2ccc(O)c3ccccc23)cc1	-2	.	-4	42*	27*	4
Cc1ccc(-n2nc(-c3ccco3)cc2C(=O)O)c(C)c1	25*	.	9	-1	5	29
CCC(C(=O)Nc1cnccn1)c1ccccc1 (stereo not drawn)	1	.	4	-3	-3	-4
